Screening results from PubChem.
Shown are actives, neighbours in structure and some others; about 10% of the full set was active somewhere.
Diaphorase act: activates diaphorase or chemically reduces, flagging diaphorase assay artifacts; 190,000 tested, 0.005% active; Diaphorase/resazurin coupled assay, resorufin fluorescence, 16 min; active compounds read high; 1 = vehicle wells, 0 = NADH-free wells; activation factor at 20 µM;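 active means diaphorase activity raised at least twofold by the compound at 20 µM; inactive means activation factor below 2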
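Material: purified diaphorase enzyme from Clostridium kluyveri / Medium: HEPES pH 7.4 buffer with MgCl2 and Tween 20 / Schedule: enzyme reaction of 16 min at room temperature / Measured by: resorufin fluorescence, excitation 544 nm, emission 590 nm / Evaluation: rise in resorufin formation, marking diaphorase activation or chemical reduction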
L major viab: inhibitors of Leishmania major promastigote growth; Leishmania major promastigotes, resazurin fluorescence viability; inhibition, % at 10 µM; 200,000 tested, 9% active; in the data active means inhibition above about 50%;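 further: promastigotes grown with compound for 44 hours at 28 °C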
PMI activator: phosphomannose isomerase (human) activation; purified human PMI, coupled resazurin fluorescence, 20 min; active compounds read high; 1 = vehicle control, 0 substrate-free wells; activation factor at 20 µM; 190,000 tested, 0.005% active;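 active means activation factor of 2 or more at 20 µM, relative to plate controls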
Target sequence (P34949 whole entry, looked up): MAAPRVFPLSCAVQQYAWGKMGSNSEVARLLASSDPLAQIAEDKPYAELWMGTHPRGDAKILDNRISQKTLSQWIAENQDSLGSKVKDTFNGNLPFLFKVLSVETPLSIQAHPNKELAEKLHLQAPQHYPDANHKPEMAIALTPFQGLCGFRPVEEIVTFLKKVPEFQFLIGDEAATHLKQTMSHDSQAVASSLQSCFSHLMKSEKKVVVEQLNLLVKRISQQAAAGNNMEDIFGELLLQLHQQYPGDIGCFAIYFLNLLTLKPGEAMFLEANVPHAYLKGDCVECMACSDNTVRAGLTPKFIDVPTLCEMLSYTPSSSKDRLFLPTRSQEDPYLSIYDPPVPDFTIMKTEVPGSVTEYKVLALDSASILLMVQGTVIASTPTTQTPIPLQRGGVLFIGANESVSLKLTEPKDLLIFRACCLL
WT yeast gro inh: growth inhibition of WT yeast, mitochondrial fusion screen. mitochondrial fusion phenotypic screen, WT strain. inhibition, % at 10 µM. 190,000 tested, 2.1% active; in the data active means inhibition above about 58%; tested in S. cerevisiae
PMI act satM6P: PMI (human) activation, high substrate. activation factor at 20 µM. P34949. AID 1216. coupled PMI enzyme assay, resazurin fluorescence, 20 min; active compounds read high; 1 = untreated enzyme, 0 = substrate-free blank. 190,000 tested, 0.34% active;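 active means activation factor of 2 or more at 20 µM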
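Test system – human PMI in coupled enzyme assay · Timing – 20 min incubation at room temperature · Detection – Diaphorase-driven resazurin-to-resorufin fluorescence, excitation 544, emission 590 nm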
* hit, by the source's call; . = no result given.

SMILES	Diaphorase act	L major viab	PMI activator	WT yeast gro inh	PMI act satM6P
COCCNC(=S)N(CCc1c(C)[nH]c2ccc(Cl)cc12)Cc1cccs1	0.8	53*	0.9	74*	0.9
CC1(C)CC(=O)c2c(O)cc(OCc3ccc(Br)cc3)cc2O1	0.9	69*	0.9	32	0.9
COC(=O)c1ccc(C(=O)N2CCCC(CNC(=O)c3ccccc3Cl)C2)cc1 (stereo not given)	1	-3	1	-13	1.1
CCc1nc(C)cn1S(=O)(=O)c1cc(Br)ccc1OC	1	67*	1	8	0.9
O=C(Nc1ccc2c(c1)OCO2)C1CCN(C(=O)c2ccc(Cl)cc2)CC1	0.9	-5	0.9	1	0.9
Cc1ccc(NC(=S)NC2CCN(Cc3ccccc3)CC2)c(C)c1	0.9	91*	1	-8	1
COc1cccc(C2CC(c3cccs3)=NN2S(C)(=O)=O)c1OC (stereo not given)	0.8	-4	0.9	-20	0.9
COC(=O)N/N=C1\CCCc2ccccc21	0.9	32	1	0	1
CCc1ccc(N(C(=O)c2csnn2)C(C(=O)NC(C)(C)CC)c2cccnc2)cc1 (stereo not given)	0.9	6	1	3	0.9
CCCNC(=O)CN1C(=O)NC2(CCCc3cc(OC)ccc32)C1=O (stereo not given)	0.8	-3	0.8	-40	0.9
O=C(COc1cccc(Cl)c1)Nc1ccc2c(c1)CCC2	1	56*	1	54	1
OCCN1CCN(Cc2cc(Cl)c3cccnc3c2O)CC1	0.3	100*	0.5	-9	0.5
COc1ccc(C(=O)O/N=C(\C)c2ccccc2)cc1	0.8	-5	0.9	75*	0.9
CC1=CC(C)(C)N(S(=O)(=O)c2ccc(F)cc2)c2ccc(C)cc21	0.8	23	0.9	81*	0.9
CCN1CCCn2c1nc1c2c(=O)n(C)c(=O)n1C	0.9	59*	1	-11	1
C/C=C(/C)C(=O)O[C@H]1[C@@H](O)c2c(ccc3ccc(=O)oc23)OC1(C)C	0.9	-2	1.1	-18	1.1
CCn1cc(C(=O)NCCCN2CC(C)CC(C)C2)c(=O)c2cc(S(=O)(=O)N(C)C)ccc21 (stereo not given)	1	-5	0.9	5	1
O=C1N/C(=N\N=C\c2ccc3ncccc3c2)SC1Cc1ccc(SC(F)F)cc1 (stereo not given)	1	1	1	8	1
CCC(C)NS(=O)(=O)c1ccc(OCC(=O)NCc2ccccn2)cc1 (stereo not given)	1	4	0.9	3	0.9
CCCS(=O)(=O)N1CCN(Cc2ccc(OCc3ccccc3)c(OC)c2)CC1	.	91*	.	.	.
N/C(=N\OC(=O)Oc1ccccc1)c1cccc([N+](=O)[O-])c1	0.9	59*	1.2	-9	1.1
CCn1c(=O)cc(C(=O)OC)sc1=Nc1ccc(F)c(F)c1	0.8	86*	0.9	1	0.9
O=C(Nc1nonc1NC(=O)c1cccs1)c1cccs1	0.8	35	1.2	-1	1.1
NC(=O)CCn1ccc2ccccc21	0.9	-6	1	-8	1
Clc1ccc(Oc2cccc(/C=N/n3cnnc3)c2)cc1	0.8	25	0.8	68*	0.9
SMILES	Diaphorase act	L major viab	PMI activator	WT yeast gro inh	PMI act satM6P
COc1ccccc1NC(=S)N(Cc1ccco1)Cc1cc2cc(C)ccc2[nH]c1=O	0.9	23	0.8	14	0.9
O=C(Nc1ccncc1)c1ccc2c(c1)OCCO2	0.9	3	0.9	-2	0.9
CC(C)n1c(NCc2nc3ccccc3n2C)nc2ccccc21	0.9	60*	0.9	-5	0.9
CCOCCn1c(N2CCN(c3ccccc3)CC2)nc2c1c(=O)n(C)c(=O)n2C	0.9	-4	1	-18	1.1
O=C(Oc1c(CN2CCOCC2)cc(Cl)c2cccnc12)c1ccccc1Cl	0.6	100*	0.7	4	0.4
CCc1ccc(-n2c(C)cc(/C=N/NC(=O)OC)c2C)cc1	1	46	1	10	1
C/C(=N\NC(=O)c1cc2c(s1)CCC(C)C2)c1ccncc1 (stereo not given)	0.8	97*	0.9	-3	0.8
COc1cc2cc3c(N)c(C(=O)Nc4sc(C)c(C)c4C#N)sc3nc2cc1OC	0.7	-4	0.8	12	0.5
CCc1ccc2c(c1)C(C)=CC(C)(C)N2	0.7	66*	0.7	20	0.8
CCOC(=O)C1(Cc2cccc(OC)c2)CCN(CCO)CC1	0.9	-5	1	-2	1
NCC/C=C1/c2ccccc2CSc2ccccc21	1	54*	1	-14	1
O=C(NCC(c1ccco1)N1CCN(c2ccccc2F)CC1)OCc1ccccc1 (stereo not given)	0.8	1	0.8	47	0.8
COC(=O)c1ccc(C(=O)NC(=S)Nc2ccc3nc(SC)sc3c2)cc1	1.1	-7	1	-8	1
O=C(OCCN1CCN(c2ncc(C(F)(F)F)cc2Cl)CC1)c1ccc(F)cc1	0.9	-5	0.9	-12	0.9
COc1cccc(N2CCN(C(=O)CSc3ccc(F)cc3)CC2)c1	0.9	1	0.9	-12	0.8
CN(c1cccc(NC(=O)c2ccc(N(C)S(=O)(=O)c3ccccc3)cc2)c1)S(C)(=O)=O	0.8	62*	0.9	-15	0.9
O=S(=O)(Nc1ncn[nH]1)c1ccc(Cl)cc1	0.9	-9	0.9	-10	0.9
CCn1ccnc1CNC(=O)CC1C(=O)NCCN1CC(c1ccccc1)c1ccccc1 (stereo not given)	1.2	2	1	1	1
COc1cccc(/C=C/C(=O)c2ccc(NS(=O)(=O)c3ccc(C)cc3)cc2)c1	0.8	99*	0.7	10	0.8
COc1cccc(-n2c(SCC(=O)Nc3sc4c(c3C(N)=O)CCC4)nc3ccccc3c2=O)c1	0.8	52*	0.8	20	0.8
O=C(c1ccc([N+](=O)[O-])cc1)N1CCN(Cc2ccccc2[N+](=O)[O-])CC1	0.9	-3	1	-17	0.9
CN(C)CCCNS(=O)(=O)c1ccc(Cl)s1	1	-1	1	6	0.9
CC(C)OC(=O)C(C)Oc1ccc(C(=O)NCCc2ccccc2)cc1 (stereo not given)	1	-1	1	8	1
O=C(c1cccc(NS(=O)(=O)c2ccc(F)c(F)c2)c1)N1CCN(Cc2ccccc2)CC1	0.9	59*	0.9	-10	0.9
CCOc1cc(CNCCO)cc(Br)c1OCc1ccccc1Cl	0.9	100*	1	98*	1
CCOC(=O)c1cnc(-n2[nH]c(C)cc2=O)[nH]c1=O	0.8	-10	0.8	-3	0.6
